Results published in ChEMBL document CHEMBL4689842, “EUbOPEN Chemogenomics Library wave 1” (2021).

Tested on: Fibroblast
Assay: Multiplex assay against human fibroblast
Format: toxicity, cell-based
In short: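 Tubulin, mitochondrial-mass and membrane-permeability phenotypes are per cents of healthy-nucleus cells. Cells were gated by CellPathfinder machine learning into Hoechst high-intensity objects or normal cells, normal cells into healthy, pyknosed or fragmented nuclei, and pyknosed cells into mitotic or apoptotic. Before that, live cells stained at seeding with Hoechst33342, BioTracker Green Microtubule Cytoskeleton Dye, MitoTracker Red and Annexin V Alexa Fluor 680 were imaged on a CQ1 microscope at 37°C and 5% CO2 after compound addition.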

[1] = 12 h, 1 µM, compound concentration 1 uM, replicate 1
[2] = 12 h, 1 µM, compound concentration 1 uM, replicate 2
[3] = 12 h, 10 µM, compound concentration 10 uM, replicate 1
[4] = 12 h, 10 µM, compound concentration 10 uM, replicate 2
[5] = 24 h, 1 µM, compound concentration 1 uM, replicate 1
[6] = 24 h, 1 µM, compound concentration 1 uM, replicate 2
[7] = 24 h, 10 µM, compound concentration 10 uM, replicate 1
[8] = 24 h, 10 µM, compound concentration 10 uM, replicate 2
[9] = 48 h, 1 µM, compound concentration 1 uM, replicate 1
[10] = 48 h, 1 µM, compound concentration 1 uM, replicate 2
[11] = 48 h, 10 µM, compound concentration 10 uM, replicate 1
[12] = 48 h, 10 µM, compound concentration 10 uM, replicate 2

Structure (SMILES): CCCS(=O)(=O)c1nc(NC2CC2)cc(-c2ccc3c(ccn3C3CC(C)(C)NC(C)(C)C3)c2)n1
- Population Apoptotic (%) [1]: 41%
- Population Fragmented Nuclei (%) [1]: 27%
- Population Healthy Nuclei (%) [1]: 42%
- Population Hoechst High Intensity Objects (%) [1]: 11%
- Population Membrane Permeable-Phenotype (%) [1]: 22%
- Population Mitochondria Different-Phenotype (%) [1]: 0%
- Population Mitotic Cells (%) [1]: 58%
- Population Normal (%) [1]: 88%
- Population Pyknosed Nuclei (%) [1]: 30%
- Population Tubulin-Different-Phenotype (%) [1]: 35%
- Total Cell Count [1]: 107
- Population Apoptotic (%) [2]: 38%
- Population Fragmented Nuclei (%) [2]: 14%
- Population Healthy Nuclei (%) [2]: 71%
- Population Hoechst High Intensity Objects (%) [2]: 5%
- Population Membrane Permeable-Phenotype (%) [2]: 5%
- Population Mitochondria Different-Phenotype (%) [2]: 41%
- Population Mitotic Cells (%) [2]: 61%
- Population Normal (%) [2]: 94%
- Population Pyknosed Nuclei (%) [2]: 13%
- Population Tubulin-Different-Phenotype (%) [2]: 29%
- Total Cell Count [2]: 1044
- Population Apoptotic (%) [3]: 71%
- Population Fragmented Nuclei (%) [3]: 42%
- Population Healthy Nuclei (%) [3]: 4%
- Population Hoechst High Intensity Objects (%) [3]: 10%
- Population Membrane Permeable-Phenotype (%) [3]: 60%
- Population Mitochondria Different-Phenotype (%) [3]: 0%
- Population Mitotic Cells (%) [3]: 28%
- Population Normal (%) [3]: 89%
- Population Pyknosed Nuclei (%) [3]: 53%
- Population Tubulin-Different-Phenotype (%) [3]: 40%
- Total Cell Count [3]: 124
- Population Apoptotic (%) [4]: 92%
- Population Fragmented Nuclei (%) [4]: 75%
- Population Hoechst High Intensity Objects (%) [4]: 7%
- Population Membrane Permeable-Phenotype (%) [4]: 100%
- Population Mitochondria Different-Phenotype (%) [4]: 38%
- Population Mitotic Cells (%) [4]: 7%
- Population Normal (%) [4]: 92%
- Population Pyknosed Nuclei (%) [4]: 19%
- Population Tubulin-Different-Phenotype (%) [4]: 84%
- Total Cell Count [4]: 101
- Population Apoptotic (%) [5]: 42%
- Population Fragmented Nuclei (%) [5]: 33%
- Population Healthy Nuclei (%) [5]: 39%
- Population Hoechst High Intensity Objects (%) [5]: 15%
- Population Membrane Permeable-Phenotype (%) [5]: 23%
- Population Mitochondria Different-Phenotype (%) [5]: 13%
- Population Mitotic Cells (%) [5]: 57%
- Population Normal (%) [5]: 84%
- Population Pyknosed Nuclei (%) [5]: 27%
- Population Tubulin-Different-Phenotype (%) [5]: 39%
- Total Cell Count [5]: 114
- Population Apoptotic (%) [6]: 22%
- Population Fragmented Nuclei (%) [6]: 15%
- Population Healthy Nuclei (%) [6]: 66%
- Population Hoechst High Intensity Objects (%) [6]: 5%
- Population Membrane Permeable-Phenotype (%) [6]: 10%
- Population Mitochondria Different-Phenotype (%) [6]: 21%
- Population Mitotic Cells (%) [6]: 77%
- Population Normal (%) [6]: 94%
- Population Pyknosed Nuclei (%) [6]: 18%
- Population Tubulin-Different-Phenotype (%) [6]: 29%
- Total Cell Count [6]: 1113
- Population Apoptotic (%) [7]: 76%
- Population Fragmented Nuclei (%) [7]: 38%
- Population Healthy Nuclei (%) [7]: 11%
- Population Hoechst High Intensity Objects (%) [7]: 19%
- Population Membrane Permeable-Phenotype (%) [7]: 63%
- Population Mitochondria Different-Phenotype (%) [7]: 0%
- Population Mitotic Cells (%) [7]: 24%
- Population Normal (%) [7]: 80%
- Population Pyknosed Nuclei (%) [7]: 50%
- Population Tubulin-Different-Phenotype (%) [7]: 54%
- Total Cell Count [7]: 123
- Population Apoptotic (%) [8]: 90%
- Population Fragmented Nuclei (%) [8]: 73%
- Population Healthy Nuclei (%) [8]: 10%
- Population Hoechst High Intensity Objects (%) [8]: 7%
- Population Membrane Permeable-Phenotype (%) [8]: 96%
- Population Mitochondria Different-Phenotype (%) [8]: 75%
- Population Mitotic Cells (%) [8]: 10%
- Population Normal (%) [8]: 92%
- Population Pyknosed Nuclei (%) [8]: 15%
- Population Tubulin-Different-Phenotype (%) [8]: 96%
- Total Cell Count [8]: 104
- Population Apoptotic (%) [9]: 58%
- Population Fragmented Nuclei (%) [9]: 34%
- Population Healthy Nuclei (%) [9]: 36%
- Population Hoechst High Intensity Objects (%) [9]: 20%
- Population Membrane Permeable-Phenotype (%) [9]: 16%
- Population Mitochondria Different-Phenotype (%) [9]: 10%
- Population Mitotic Cells (%) [9]: 41%
- Population Normal (%) [9]: 79%
- Population Pyknosed Nuclei (%) [9]: 28%
- Population Tubulin-Different-Phenotype (%) [9]: 60%
- Total Cell Count [9]: 105
- Population Apoptotic (%) [10]: 75%
- Population Fragmented Nuclei (%) [10]: 46%
- Population Healthy Nuclei (%) [10]: 49%
- Population Hoechst High Intensity Objects (%) [10]: 8%
- Population Membrane Permeable-Phenotype (%) [10]: 26%
- Population Mitochondria Different-Phenotype (%) [10]: 12%
- Population Mitotic Cells (%) [10]: 25%
- Population Normal (%) [10]: 91%
- Population Pyknosed Nuclei (%) [10]: 3%
- Population Tubulin-Different-Phenotype (%) [10]: 46%
- Total Cell Count [10]: 110
- Population Apoptotic (%) [11]: 76%
- Population Fragmented Nuclei (%) [11]: 59%
- Population Healthy Nuclei (%) [11]: 25%
- Population Hoechst High Intensity Objects (%) [11]: 39%
- Population Membrane Permeable-Phenotype (%) [11]: 76%
- Population Mitochondria Different-Phenotype (%) [11]: 4%
- Population Mitotic Cells (%) [11]: 23%
- Population Normal (%) [11]: 60%
- Population Pyknosed Nuclei (%) [11]: 15%
- Population Tubulin-Different-Phenotype (%) [11]: 61%
- Total Cell Count [11]: 137
- Population Apoptotic (%) [12]: 75%
- Population Fragmented Nuclei (%) [12]: 78%
- Population Healthy Nuclei (%) [12]: 15%
- Population Hoechst High Intensity Objects (%) [12]: 37%
- Population Membrane Permeable-Phenotype (%) [12]: 33%
- Population Mitochondria Different-Phenotype (%) [12]: 9%
- Population Mitotic Cells (%) [12]: 25%
- Population Normal (%) [12]: 62%
- Population Pyknosed Nuclei (%) [12]: 5%
- Population Tubulin-Different-Phenotype (%) [12]: 42%
- Total Cell Count [12]: 215
